{"source": "ChEMBL document CHEMBL4837261", "about": "“Optimization of TopoIV Potency, ADMET Properties, and hERG Inhibition of 5-Amino-1,3-dioxane-Linked Novel Bacterial Topoisomerase Inhibitors: Identification of a Lead with In Vivo Efficacy against MRSA” (J Med Chem, 2021)", "key": {"CYP2C8": {"biological_target": "CYP2C8 (Homo sapiens, UniProt P10632)", "sequence (P10632 whole entry)": "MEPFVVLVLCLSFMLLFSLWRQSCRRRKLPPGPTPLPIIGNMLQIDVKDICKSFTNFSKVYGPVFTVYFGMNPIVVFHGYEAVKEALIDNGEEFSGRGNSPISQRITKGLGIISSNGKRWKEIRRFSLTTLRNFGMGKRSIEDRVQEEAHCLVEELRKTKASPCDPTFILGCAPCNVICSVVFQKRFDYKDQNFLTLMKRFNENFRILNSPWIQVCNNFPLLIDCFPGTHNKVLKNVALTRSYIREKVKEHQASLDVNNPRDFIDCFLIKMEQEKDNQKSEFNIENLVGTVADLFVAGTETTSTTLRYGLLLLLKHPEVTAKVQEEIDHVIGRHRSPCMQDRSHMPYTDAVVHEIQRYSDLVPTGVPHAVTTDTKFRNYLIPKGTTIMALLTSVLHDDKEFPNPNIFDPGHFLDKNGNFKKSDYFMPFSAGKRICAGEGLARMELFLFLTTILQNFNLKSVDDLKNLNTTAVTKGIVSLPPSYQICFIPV", "assay": "Inhibition of CYP2C8 (unknown origin) at 10 uM relative to control", "type": "ADME"}, "DNA gyrase": {"biological_target": "DNA gyrase (Staphylococcus aureus, UniProt P0A0K8+P20831, D83N)", "assay": "Inhibition of Staphylococcus aureus DNA Gyrase D83N mutant assessed as reduction in supercoiling pBR322 DNA by measuring relaxation by bromophenol blue staining based TAE gel method"}, "Escherichia coli": {"system": "Escherichia coli", "assay": "Antibacterial activity against Escherichia coli isolates by CLSI method", "type": "functional"}, "HepG2": {"system": "HepG2", "assay": "Cytotoxicity against human HepG2 cells", "type": "cell-based", "outline": "(§1)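 THP-1, HepG2 and HeLa cells were exposed to compound from 128 to 0.0625 μg/mL. IC50 was obtained by nonlinear regression of the inhibition curves.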"}, "Staphylococcus aureus [1]": {"system": "Staphylococcus aureus", "assay": "Antibacterial activity against Staphylococcus aureus harbouring GyrA D83N mutant by CLSI method", "type": "functional"}, "CYP1A2": {"biological_target": "CYP1A2 (Homo sapiens, UniProt P05177)", "sequence (P05177 whole entry)": "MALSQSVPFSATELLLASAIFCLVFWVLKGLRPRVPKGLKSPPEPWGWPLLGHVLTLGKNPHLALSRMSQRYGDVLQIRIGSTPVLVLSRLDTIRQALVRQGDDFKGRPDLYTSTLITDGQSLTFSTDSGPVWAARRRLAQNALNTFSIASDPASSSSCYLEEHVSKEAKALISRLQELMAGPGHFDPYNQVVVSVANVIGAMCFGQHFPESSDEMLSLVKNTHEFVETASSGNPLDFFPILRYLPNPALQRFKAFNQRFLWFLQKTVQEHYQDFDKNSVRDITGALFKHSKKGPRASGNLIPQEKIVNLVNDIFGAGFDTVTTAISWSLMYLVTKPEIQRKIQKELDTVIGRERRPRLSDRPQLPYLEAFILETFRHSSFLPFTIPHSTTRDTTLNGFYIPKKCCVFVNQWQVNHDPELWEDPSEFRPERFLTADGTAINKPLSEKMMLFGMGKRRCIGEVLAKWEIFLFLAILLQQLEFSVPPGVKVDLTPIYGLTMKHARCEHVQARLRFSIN", "assay": "Inhibition of CYP1A2 (unknown origin) at 10 uM relative to control", "type": "ADME"}, "Kv4.3 (KCND3)": {"biological_target": "Kv4.3 (KCND3) (Homo sapiens, UniProt Q9UK17)", "assay": "Inhibition of recombinant human Kv4.3 expressed in human HEK293 cells at 100 uM measured at peak current by automated Qpatch clamp assay relative to control", "type": "ADME, cell-based", "details": "HEK293 cells expressing recombinant human Kv4.3"}, "[2]": {"assay": "Oral bioavailability in ICR (CD-1) mouse at 50 mg/kg measured up to 1440 mins by LC-MS/MS analysis", "type": "ADME, organism-based", "details": "in vivo", "outline": "(§2)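 Male ICR (CD-1) mice, 22 ± 2 g, given free base in DMSO/Solutol HS-15/0.9% NaCl (5/5/90) at 50 mg/kg PO or 10 mg/kg IV. Three mice per timepoint, 8 timepoints. Plasma taken by cardiac puncture at 10–1440 min (PO) or 3–1440 min (IV). Measured by LC-MS/MS, with parameters from noncompartmental analysis.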"}, "[3]": {"biological_target": "Acetylcholinesterase (Homo sapiens) (UniProt P22303)", "sequence (P22303 whole entry)": "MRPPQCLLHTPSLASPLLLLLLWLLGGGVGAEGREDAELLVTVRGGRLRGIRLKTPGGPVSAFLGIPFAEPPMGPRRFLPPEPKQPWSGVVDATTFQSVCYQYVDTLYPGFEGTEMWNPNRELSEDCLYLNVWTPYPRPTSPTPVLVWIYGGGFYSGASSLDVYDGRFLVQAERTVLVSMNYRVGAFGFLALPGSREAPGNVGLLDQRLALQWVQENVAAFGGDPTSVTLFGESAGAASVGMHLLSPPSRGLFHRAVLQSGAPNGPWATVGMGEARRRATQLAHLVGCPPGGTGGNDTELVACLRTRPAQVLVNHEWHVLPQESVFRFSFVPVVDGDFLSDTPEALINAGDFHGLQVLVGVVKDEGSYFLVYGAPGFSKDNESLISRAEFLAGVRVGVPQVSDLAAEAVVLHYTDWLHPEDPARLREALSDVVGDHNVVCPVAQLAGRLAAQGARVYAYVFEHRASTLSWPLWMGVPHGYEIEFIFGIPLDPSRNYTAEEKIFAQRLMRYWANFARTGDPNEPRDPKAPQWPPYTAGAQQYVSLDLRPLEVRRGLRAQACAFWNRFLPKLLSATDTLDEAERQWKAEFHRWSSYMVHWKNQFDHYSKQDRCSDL", "assay": "Inhibition of human recombinant acetylcholinesterase receptor expressed in HEK293 cells at 100 uM by spectrophotometry", "type": "cell-based"}, "[4]": {"assay": "Kinetic solubility of the compound at pH 7.4 buffer", "type": "physicochemical", "details": "read-out: Kinetic_solubility", "outline": "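Kinetic aqueous solubility was measured in buffer at pH 7.4.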"}, "THP-1": {"system": "THP-1", "assay": "Cytotoxicity against human THP-1 cells", "type": "cell-based", "outline": "as §1"}, "Pseudomonas aeruginosa": {"system": "Pseudomonas aeruginosa", "assay": "Antibacterial activity against Pseudomonas aeruginosa isolates by CLSI method", "type": "functional"}, "Cytochrome P450 2C9": {"biological_target": "Cytochrome P450 2C9 (Homo sapiens, UniProt P11712)", "sequence (P11712 whole entry)": "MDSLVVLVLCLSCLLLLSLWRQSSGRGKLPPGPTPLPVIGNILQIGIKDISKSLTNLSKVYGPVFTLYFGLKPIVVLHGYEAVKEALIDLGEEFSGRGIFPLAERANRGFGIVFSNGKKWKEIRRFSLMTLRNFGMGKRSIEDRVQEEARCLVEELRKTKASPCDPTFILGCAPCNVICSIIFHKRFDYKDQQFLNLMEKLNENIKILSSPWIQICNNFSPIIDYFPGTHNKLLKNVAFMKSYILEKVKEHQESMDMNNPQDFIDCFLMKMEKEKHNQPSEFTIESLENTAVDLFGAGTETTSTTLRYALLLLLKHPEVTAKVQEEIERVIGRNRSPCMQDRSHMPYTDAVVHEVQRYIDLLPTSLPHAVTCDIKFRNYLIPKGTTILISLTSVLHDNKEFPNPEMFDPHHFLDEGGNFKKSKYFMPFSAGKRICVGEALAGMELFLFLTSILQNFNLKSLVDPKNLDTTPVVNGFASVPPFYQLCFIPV", "assay": "Inhibition of CYP2C9 (unknown origin)", "type": "ADME"}, "Enterococcus faecium": {"system": "Enterococcus faecium", "assay": "Antibacterial activity against vancomycin-resistant Enterococcus faecium by CLSI method", "type": "functional"}, "[5]": {"assay": "Volume of distribution at steady state in ICR (CD-1) mouse at 10 mg/kg, iv measured up to 1440 mins by LC-MS/MS analysis", "type": "ADME, organism-based", "details": "in vivo, read-out: Vdss", "outline": "as §2"}, "Nav1.5": {"biological_target": "Nav1.5 (Homo sapiens, UniProt Q14524)", "sequence (Q14524 whole entry)": "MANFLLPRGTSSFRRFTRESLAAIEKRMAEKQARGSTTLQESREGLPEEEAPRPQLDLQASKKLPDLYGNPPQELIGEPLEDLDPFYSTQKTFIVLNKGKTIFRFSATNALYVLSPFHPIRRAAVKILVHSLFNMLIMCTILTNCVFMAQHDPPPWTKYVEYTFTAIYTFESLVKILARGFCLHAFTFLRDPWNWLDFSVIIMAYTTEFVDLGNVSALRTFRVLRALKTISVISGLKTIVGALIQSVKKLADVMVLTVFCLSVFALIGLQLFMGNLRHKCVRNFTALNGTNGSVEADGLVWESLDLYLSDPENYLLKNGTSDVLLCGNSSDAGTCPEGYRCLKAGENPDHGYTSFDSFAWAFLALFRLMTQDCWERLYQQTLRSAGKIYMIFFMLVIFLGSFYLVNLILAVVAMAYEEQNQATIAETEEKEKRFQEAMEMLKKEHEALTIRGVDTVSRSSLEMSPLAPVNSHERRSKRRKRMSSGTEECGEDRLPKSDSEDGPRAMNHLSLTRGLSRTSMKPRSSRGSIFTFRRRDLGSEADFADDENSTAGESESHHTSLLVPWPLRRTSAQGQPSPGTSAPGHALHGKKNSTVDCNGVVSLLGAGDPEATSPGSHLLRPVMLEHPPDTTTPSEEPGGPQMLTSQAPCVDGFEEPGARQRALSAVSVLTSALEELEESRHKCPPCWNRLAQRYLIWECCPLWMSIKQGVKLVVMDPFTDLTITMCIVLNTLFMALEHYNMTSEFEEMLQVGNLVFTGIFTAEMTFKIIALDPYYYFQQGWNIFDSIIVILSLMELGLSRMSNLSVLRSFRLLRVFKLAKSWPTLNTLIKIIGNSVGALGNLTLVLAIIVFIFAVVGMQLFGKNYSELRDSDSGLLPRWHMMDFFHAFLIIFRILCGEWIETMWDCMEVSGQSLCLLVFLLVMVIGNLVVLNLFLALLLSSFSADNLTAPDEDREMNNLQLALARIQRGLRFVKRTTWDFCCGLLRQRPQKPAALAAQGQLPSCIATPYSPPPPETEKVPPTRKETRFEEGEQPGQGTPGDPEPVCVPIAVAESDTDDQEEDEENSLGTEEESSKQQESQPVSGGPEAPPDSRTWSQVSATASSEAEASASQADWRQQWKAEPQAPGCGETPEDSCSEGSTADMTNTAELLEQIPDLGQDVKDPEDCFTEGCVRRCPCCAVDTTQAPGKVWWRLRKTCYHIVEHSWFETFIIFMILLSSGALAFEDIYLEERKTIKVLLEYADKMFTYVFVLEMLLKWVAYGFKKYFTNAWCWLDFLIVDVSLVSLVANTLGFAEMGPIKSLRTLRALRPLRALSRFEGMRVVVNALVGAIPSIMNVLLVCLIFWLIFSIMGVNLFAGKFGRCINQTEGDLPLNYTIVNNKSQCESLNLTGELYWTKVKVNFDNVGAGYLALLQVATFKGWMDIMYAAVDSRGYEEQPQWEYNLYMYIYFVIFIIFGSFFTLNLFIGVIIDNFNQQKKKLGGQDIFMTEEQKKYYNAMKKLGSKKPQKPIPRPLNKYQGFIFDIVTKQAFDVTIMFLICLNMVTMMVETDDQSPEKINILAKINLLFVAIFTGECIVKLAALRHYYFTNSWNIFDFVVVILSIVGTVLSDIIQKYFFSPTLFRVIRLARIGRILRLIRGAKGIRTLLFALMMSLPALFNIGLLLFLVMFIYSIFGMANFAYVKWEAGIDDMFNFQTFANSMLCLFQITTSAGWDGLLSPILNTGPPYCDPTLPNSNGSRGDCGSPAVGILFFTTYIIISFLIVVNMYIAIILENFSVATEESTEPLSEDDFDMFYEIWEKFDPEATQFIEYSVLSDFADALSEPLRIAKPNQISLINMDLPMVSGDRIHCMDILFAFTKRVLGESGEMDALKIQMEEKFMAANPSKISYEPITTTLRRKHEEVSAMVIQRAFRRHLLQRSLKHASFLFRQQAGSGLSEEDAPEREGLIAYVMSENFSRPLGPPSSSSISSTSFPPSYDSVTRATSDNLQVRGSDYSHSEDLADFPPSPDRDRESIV", "assay": "Inhibition of recombinant human Nav1.5 expressed in human HEK293 cells at 100 uM measured at peak current by automated Qpatch clamp assay relative to control", "type": "ADME, cell-based", "details": "HEK293 cells expressing recombinant human Nav1.5"}, "Streptococcus pyogenes": {"system": "Streptococcus pyogenes", "assay": "Antibacterial activity against Streptococcus pyogenes isolates by CLSI method", "type": "functional"}, "Cav1.2": {"biological_target": "Cav1.2 (Homo sapiens, UniProt Q13936)", "assay": "Inhibition of recombinant human Cav1.2 expressed in human HEK293 cells at 100 uM measured at peak current by automated Qpatch clamp assay relative to control", "type": "ADME, cell-based", "details": "HEK293 cells expressing recombinant human Cav1.2"}, "HepaRG": {"system": "HepaRG", "assay": "Cytotoxicity against human HepaRG cells at 100 uM by ATP depletion assay", "type": "cell-based", "outline": "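An ATP depletion read-out in HepaRG cells gave cytotoxicity across 0.01–100 μM, reported as % cytotoxicity at 100 μM.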"}, "[6]": {"assay": "Tmax in ICR (CD-1) mouse at 50 mg/kg, po measured up to 1440 mins by LC-MS/MS analysis", "type": "ADME, organism-based", "details": "in vivo", "outline": "as §2"}, "Enterococcus faecalis": {"system": "Enterococcus faecalis", "assay": "Antibacterial activity against vancomycin-resistant Enterococcus faecalis by CLSI method", "type": "functional"}, "Staphylococcus aureus [7]": {"system": "Staphylococcus aureus", "assay": "Antibacterial activity against Staphylococcus aureus 3527 by CLSI method", "type": "functional"}, "Staphylococcus aureus [8]": {"system": "Staphylococcus aureus", "assay": "Antibacterial activity against methicillin-resistant Staphylococcus aureus ATCC 33591 infected in iv dosed CD1 mouse model of septicemia assessed as mouse survival at 25 to 50 mg/kg, iv administered 0.5 to 3.5 hrs post injection measured for 7 days relative to control", "type": "functional", "details": "dose 25-50 mg/kg; time 7 day"}, "CYP2D6": {"biological_target": "CYP2D6 (Homo sapiens, UniProt P10635)", "assay": "Inhibition of CYP2D6 (unknown origin) at 10 uM relative to control", "type": "ADME"}, "Cytochrome P450 2B6": {"biological_target": "Cytochrome P450 2B6 (Homo sapiens, UniProt P20813)", "sequence (P20813 whole entry)": "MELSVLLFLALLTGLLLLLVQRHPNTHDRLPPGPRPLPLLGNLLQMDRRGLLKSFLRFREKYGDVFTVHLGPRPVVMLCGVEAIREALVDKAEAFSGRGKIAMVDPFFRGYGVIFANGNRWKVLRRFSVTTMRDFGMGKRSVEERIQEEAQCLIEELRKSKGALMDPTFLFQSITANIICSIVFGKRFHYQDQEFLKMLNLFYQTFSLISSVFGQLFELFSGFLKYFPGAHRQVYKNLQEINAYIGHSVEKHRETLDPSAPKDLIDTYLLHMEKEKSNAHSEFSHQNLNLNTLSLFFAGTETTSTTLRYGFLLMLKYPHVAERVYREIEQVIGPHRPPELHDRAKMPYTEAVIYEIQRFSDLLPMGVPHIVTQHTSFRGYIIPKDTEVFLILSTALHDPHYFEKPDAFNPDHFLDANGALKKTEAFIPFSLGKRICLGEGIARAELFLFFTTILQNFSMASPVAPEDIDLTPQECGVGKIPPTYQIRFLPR", "assay": "Inhibition of CYP2B6 (unknown origin)", "type": "ADME"}, "[9]": {"assay": "Metabolic stability in human microsomes assessed as half life", "type": "ADME, Microsome", "outline": "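Run at RTI International. Covers plasma protein binding (mouse, human; percent free), CACO-2 permeability and efflux, and microsomal stability (mouse and human microsomes) giving half-life.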"}, "[10]": {"assay": "AUClast in ICR (CD-1) mouse at 10 mg/kg, iv measured up to 1440 mins by LC-MS/MS analysis", "type": "ADME, organism-based", "parameters": "route intravenous, dose 10 mg/kg, time <=1440", "details": "in vivo", "outline": "(§3)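 Male ICR (CD-1) mice, 22 ± 2 g, given the free base in DMSO/Solutol HS-15/0.9% NaCl (5/5/90, v/v/v), IV at 10 mg/kg or PO at 50 mg/kg; 24 mice per route, three per timepoint. Plasma was taken by cardiac puncture at 3–1440 min (IV) or 10–1440 min (PO), measured by LC-MS/MS, and parameters were derived by noncompartmental analysis.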"}, "[11]": {"assay": "Half life in ICR (CD-1) mouse at 10 mg/kg, iv measured up to 1440 mins by LC-MS/MS analysis", "type": "ADME, organism-based", "details": "in vivo", "outline": "as §3"}}}
{"smiles": "COc1ccc2ncc(F)c(C[C@H](O)[C@H]3OC[C@H](NCc4cc5c(nn4)OCCS5)CO3)c2n1", "values": [{"measurement": "inhibition at 10 µM", "setting": "CYP2C8", "result": "> 50", "unit": "%"}, {"measurement": "IC50", "setting": "DNA gyrase", "result": 15, "unit": "µM"}, {"measurement": "MIC50", "setting": "Escherichia coli", "result": "> 64", "unit": "µg/mL"}, {"measurement": "IC50", "setting": "HepG2", "result": "> 125", "unit": "µM"}, {"measurement": "MIC", "setting": "Staphylococcus aureus [1]", "result": 4, "unit": "µg/mL"}, {"measurement": "inhibition at 10 µM", "setting": "CYP1A2", "result": "> 50", "unit": "%"}, {"measurement": "inhibition at 100 µM", "setting": "Kv4.3 (KCND3)", "result": "< 25", "unit": "%"}, {"measurement": "bioavailability", "setting": "[2]", "result": 49, "unit": "%"}, {"measurement": "inhibition", "setting": "[3]", "result": "> 45", "unit": "%"}, {"measurement": "solubility kinetic", "setting": "[4]", "result": 61.4, "unit": "µM"}, {"measurement": "IC50", "setting": "THP-1", "result": "> 125", "unit": "µM"}, {"measurement": "MIC50", "setting": "Pseudomonas aeruginosa", "result": "> 64", "unit": "µg/mL"}, {"measurement": "IC50", "setting": "Cytochrome P450 2C9", "result": "> 10", "unit": "µM"}, {"measurement": "MIC50", "setting": "Enterococcus faecium", "result": 0.25, "unit": "µg/mL"}, {"measurement": "MIC90", "setting": "Enterococcus faecium", "result": 1, "unit": "µg/mL"}, {"measurement": "Vd", "setting": "[5]", "result": 1, "unit": "L/kg"}, {"measurement": "inhibition at 100 µM", "setting": "Nav1.5", "result": "< 25", "unit": "%"}, {"measurement": "MIC50", "setting": "Streptococcus pyogenes", "result": 0.5, "unit": "µg/mL"}, {"measurement": "inhibition at 100 µM", "setting": "Cav1.2", "result": "< 25", "unit": "%"}, {"measurement": "Activity", "setting": "HepaRG", "result": 12, "unit": "%"}, {"measurement": "Tmax", "setting": "[6]", "result": 10.2, "unit": "min"}, {"measurement": "MIC50", "setting": "Enterococcus faecalis", "result": 0.25, "unit": "µg/mL"}, {"measurement": "MIC90", "setting": "Enterococcus faecalis", "result": 1, "unit": "µg/mL"}, {"measurement": "MIC", "setting": "Staphylococcus aureus [7]", "result": 0.25, "unit": "µg/mL"}, {"measurement": "Survival", "setting": "Staphylococcus aureus [8]", "result": 100, "unit": "%"}, {"measurement": "inhibition at 10 µM", "setting": "CYP2D6", "result": "> 50", "unit": "%"}, {"measurement": "IC50", "setting": "Cytochrome P450 2B6", "result": "> 10", "unit": "µM"}, {"measurement": "half-life", "setting": "[9]", "result": 94, "unit": "min"}, {"measurement": "AUC(0-t) at 24 h", "setting": "[10]", "result": 2400, "unit": "ng·h/mL"}, {"measurement": "half-life", "setting": "[11]", "result": 38, "unit": "min"}]}
